Test results taken from ChEMBL document CHEMBL1143671, “Antibacterial nicotinamide adenine dinucleotide synthetase inhibitors: amide- and ether-linked tethered dimers with alpha-amino acid end groups” (J Med Chem, 2007).
Converted amounts (≈) assume the structure as drawn. The source made the active and inactive calls. No cut-off for these calls is given here.

Key:
Pseudomonas aeruginosa = assay: Antibacterial activity against Pseudomonas aeruginosa ATCC 27853; format: functional
How it was run: (§1)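 Broth tube dilution MIC. Bacteria subcultured from stock onto agar and grown overnight at 37 ± 2 °C in ambient air. Overnight cultures went into broth adjusted to about 5 × 10⁸ CFU/mL. Inhibitor started at 50 µg/mL with doubling dilutions over 10 tubes in duplicate. Each tube received 0.01 mL of challenge broth.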

Staphylococcus aureus [1] = assay: Antibacterial activity against Staphylococcus aureus ATCC 29213; format: functional; how it was run: as §1
Staphylococcus aureus [2] = assay: Antibacterial activity against methicillin-resistant Staphylococcus aureus ATCC 33591; format: functional
How it was run: as §1, with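 “MIC, performed by a contract lab.” for “MIC.”, “Bacteria were” for “Bacteria”, “in” for “with”, “dilutions,” for “dilutions over”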

Bacillus subtilis [3] = assay: Antibacterial activity against Bacillus subtilis ATCC 14289; format: functional; how it was run: as §1
[4] = Inhibition of Bacillus subtilis NAD synthetase by fluorescence based assay
How it was run: (§2)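 B. subtilis NAD synthetase, overexpressed and purified, 2.0 µg/mL. Coupled to yeast ADH (40 µg/mL) with 1% EtOH at pH 8.5: 58.5 mM HEPPS, 18.5 mM NH4Cl, 19.5 mM KCl, 9.75 mM MgCl2, 0.1 mM NaAD, 2.5% DMSO. No BOG; 0–0.01% Triton X-100. Started with 0.2 mM ATP. NADH read by fluorescence. Triplicate points; IC50 averaged over two experiments.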

[5] = (§3) Inhibition of yeast alcohol dehydrogenase in presence of 0.01% Triton X-100 by fluorescence based assay; design: species or system Saccharomyces cerevisiae
How it was run: (§4)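 Yeast ADH 2.5 µg/mL in 60 mM HEPPS pH 8.5 with 0.5 mM NH4Cl, 20 mM KCl, 10 mM MgCl2, 60 mM ethanol, 2.5% DMSO and 0–0.01% Triton X-100. Started with 0.75 mM β-NAD and stopped with 1.2 M guanidine·HCl after 2 min. NADH fluorescence read at 355 nm excitation / 460 nm emission, pre-NAD blank subtracted. Triplicate points; IC50 averaged over two experiments.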

[6] = (§5) Inhibition of Bacillus subtilis NAD synthetase in presence of 0.001% Triton X-100 by fluorescence based assay; how it was run: as §2
[7] = Inhibition of yeast alcohol dehydrogenase by fluorescence based assay; design: species or system Saccharomyces cerevisiae; how it was run: as §4
[8] = (§6) Inhibition of yeast alcohol dehydrogenase in presence of 0.001% Triton X-100 by fluorescence based assay; design: species or system Saccharomyces cerevisiae; how it was run: as §4
[9] = (§7) Inhibition of Bacillus subtilis NAD synthetase in presence of 0.01% Triton X-100 by fluorescence based assay; how it was run: as §2
Saccharomyces cerevisiae [10] = assay: as §3; how it was run: as §4
Bacillus subtilis [11] = assay: as §5; how it was run: as §2
Saccharomyces cerevisiae [12] = assay: as §6; how it was run: as §4
Bacillus subtilis [13] = assay: as §7; how it was run: as §2

| SMILES | MIC (Staphylococcus aureus [1]) [µM] | MIC (Staphylococcus aureus [2]) [µM] | MIC (Bacillus subtilis [3]) [µM] | IC50 [4] [µM] | other results |
| --- | --- | --- | --- | --- | --- |
| C[N+](C)(C)c1ccc(CC(=O)OCCCCCCCCOc2ccc(OCc3ccccc3)cc2)cc1 | 9.4 | 6.2 | 2 | 41 | MIC (Pseudomonas aeruginosa): > 50 µM |
| N=C(N)N[C@H](C(=O)NCCCCCCCCOc1ccc(OCc2ccccc2)cc1)c1ccccc1 |  | 1.56 (≈ 0.784 µg/mL) | 1.56 (≈ 0.784 µg/mL) | 19 |  |
| C[N+](C)(C)[C@H](COCCCCCCCCOc1ccc(OCc2ccccc2)cc1)c1ccccc1 |  | 3.13 | 0.78 | 38 |  |
| N=C(N)N[C@@H](Cc1ccccc1)C(=O)NCCCCCCCCOc1ccc(OCc2ccccc2)cc1 |  | 1.56 (≈ 0.806 µg/mL) | 3.13 (≈ 1.62 µg/mL) | 12 |  |
| N=C(N)N[C@H](COCCCCCCCCOc1ccc(OCc2ccccc2)cc1)c1ccccc1 |  | 0.78 (≈ 0.382 µg/mL) | 3.13 (≈ 1.53 µg/mL) | 11 |  |
| N=C(N)N[C@H](COCCCCCCCCOc1ccc(OCc2ccccc2)cc1)Cc1ccccc1 |  | 0.78 (≈ 0.393 µg/mL) | 3.13 (≈ 1.58 µg/mL) | 11 |  |
| C[N+](C)(C)[C@H](C(=O)NCCCCCCCCOc1ccc(OCc2ccccc2)cc1)c1ccccc1 |  | 1.56 | 1.56 | 45 |  |
| C[N+](C)(C)[C@@H](Cc1ccccc1)C(=O)OCCCCCCCCOc1ccc(OCc2ccccc2)cc1 | 0.78 | 0.78 | 0.78 | 22 | IC50 [5]: 266 µM; MIC (Pseudomonas aeruginosa): > 50 µM; IC50 [6]: 16.5 µM; IC50 [7]: 27 µM; IC50 [8]: 69 µM; IC50 [9]: 37 µM |
| COc1cccc(OC)c1C(=O)N[C@@H]1C(=O)N2[C@@H]1SC(C)(C)[C@@H]2C(=O)O [METHICILLIN] | 1 (≈ 0.38 µg/mL) | 32 (≈ 12.2 µg/mL) |  |  |  |
| CO[C@H]1/C=C/O[C@@]2(C)Oc3c(C)c(O)c4c(O)c(c(/C=N/N5CCN(C)CC5)c(O)c4c3C2=O)NC(=O)/C(C)=C\C=C\[C@H](C)[C@H](O)[C@@H](C)[C@@H](O)[C@@H](C)[C@H](OC(C)=O)[C@@H]1C [RIFAMPIN] |  |  | 1.5 (≈ 1.23 µg/mL) |  |  |
| Clc1ccccc1C(c1ccccc1)(c1ccccc1)n1ccnc1 [CLOTRIMAZOLE] |  |  |  | > 1500 | Activity (Saccharomyces cerevisiae [10]): inactive; Activity (Bacillus subtilis [11]): inactive; IC50 [7]: 96.5 µM; Activity (Saccharomyces cerevisiae [12]): inactive; Activity (Bacillus subtilis [13]): inactive |
| C[C@H]1c2cccc(O)c2C(=O)C2=C(O)[C@]3(O)C(=O)C(C(N)=O)=C(O)[C@@H](N(C)C)[C@@H]3[C@@H](O)[C@@H]21 [DOXYCYCLINE] | 1.56 (≈ 0.693 µg/mL) | > 30 | 1.56 (≈ 0.693 µg/mL) |  |  |
| C[N+](C)(C)[C@@H](Cc1ccccc1)C(=O)NCCCCCCCCOc1ccc(OCc2ccccc2)cc1 | 0.78 | 0.78 | 0.39 | 40 | IC50 [5]: > 1500 µM; MIC (Pseudomonas aeruginosa): > 50 µM; IC50 [6]: 27.8 µM; IC50 [7]: > 1500 µM; IC50 [8]: > 1500 µM; IC50 [9]: 104 µM |
| C[N+](C)(C)[C@@H](Cc1c[nH]c2ccccc12)C(=O)OCCCCCCCCOc1ccc(OCc2ccccc2)cc1 |  |  |  | 19 |  |
| CC1(C)S[C@@H]2[C@H](NC(=O)[C@H](N)c3ccccc3)C(=O)N2[C@H]1C(=O)O [AMPICILLIN] |  | > 50 | 0.2 (≈ 0.0699 µg/mL) |  |  |
| O=C(O)c1cn(C2CC2)c2cc(N3CCNCC3)c(F)cc2c1=O [CIPROFLOXACIN] |  | 0.5 (≈ 0.166 µg/mL) | 0.5 (≈ 0.166 µg/mL) |  |  |
| C[N+](C)(C)[C@@H](Cc1ccc(O)cc1)C(=O)OCCCCCCCCOc1ccc(OCc2ccccc2)cc1 |  | 3.13 | 1.56 | 53 |  |
| C[N+](C)(C)[C@H](COCCCCCCCCOc1ccc(OCc2ccccc2)cc1)Cc1ccccc1 | 0.78 | 1.56 | 0.39 | 21 | MIC (Pseudomonas aeruginosa): > 50 µM |
